These results are taken from ChEMBL document CHEMBL4665884, “Structural Insights into the Recognition of Mono- and Diacetylated Histones by the ATAD2B Bromodomain” (J Med Chem, 2020).

The Kd is a measure of binding affinity in units of concentration.

The nature of test [1]: Binding affinity to N-terminal GST tagged human ATAD2B Y1037A mutant expressed in Escherichia coli by ITC analysis. In short, it runs like this: (§1)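 GST tag removed by PreScission cleavage after glutathione-resin capture. Protein and peptides were dialyzed into 20 mM NaH2PO4 pH 7.0, 150 mM NaCl. Peptide dilution heats were subtracted. KD is the mean ± SD of triplicates; non-binders were run in duplicate.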
(In general: ITC needs no label: the signal is the heat of the interaction.)

For test [2], the target named is T1, ATPase family AAA domain-containing protein 2B (Homo sapiens, UniProt Q9ULI0).
T1 sequence (Q9ULI0 whole entry): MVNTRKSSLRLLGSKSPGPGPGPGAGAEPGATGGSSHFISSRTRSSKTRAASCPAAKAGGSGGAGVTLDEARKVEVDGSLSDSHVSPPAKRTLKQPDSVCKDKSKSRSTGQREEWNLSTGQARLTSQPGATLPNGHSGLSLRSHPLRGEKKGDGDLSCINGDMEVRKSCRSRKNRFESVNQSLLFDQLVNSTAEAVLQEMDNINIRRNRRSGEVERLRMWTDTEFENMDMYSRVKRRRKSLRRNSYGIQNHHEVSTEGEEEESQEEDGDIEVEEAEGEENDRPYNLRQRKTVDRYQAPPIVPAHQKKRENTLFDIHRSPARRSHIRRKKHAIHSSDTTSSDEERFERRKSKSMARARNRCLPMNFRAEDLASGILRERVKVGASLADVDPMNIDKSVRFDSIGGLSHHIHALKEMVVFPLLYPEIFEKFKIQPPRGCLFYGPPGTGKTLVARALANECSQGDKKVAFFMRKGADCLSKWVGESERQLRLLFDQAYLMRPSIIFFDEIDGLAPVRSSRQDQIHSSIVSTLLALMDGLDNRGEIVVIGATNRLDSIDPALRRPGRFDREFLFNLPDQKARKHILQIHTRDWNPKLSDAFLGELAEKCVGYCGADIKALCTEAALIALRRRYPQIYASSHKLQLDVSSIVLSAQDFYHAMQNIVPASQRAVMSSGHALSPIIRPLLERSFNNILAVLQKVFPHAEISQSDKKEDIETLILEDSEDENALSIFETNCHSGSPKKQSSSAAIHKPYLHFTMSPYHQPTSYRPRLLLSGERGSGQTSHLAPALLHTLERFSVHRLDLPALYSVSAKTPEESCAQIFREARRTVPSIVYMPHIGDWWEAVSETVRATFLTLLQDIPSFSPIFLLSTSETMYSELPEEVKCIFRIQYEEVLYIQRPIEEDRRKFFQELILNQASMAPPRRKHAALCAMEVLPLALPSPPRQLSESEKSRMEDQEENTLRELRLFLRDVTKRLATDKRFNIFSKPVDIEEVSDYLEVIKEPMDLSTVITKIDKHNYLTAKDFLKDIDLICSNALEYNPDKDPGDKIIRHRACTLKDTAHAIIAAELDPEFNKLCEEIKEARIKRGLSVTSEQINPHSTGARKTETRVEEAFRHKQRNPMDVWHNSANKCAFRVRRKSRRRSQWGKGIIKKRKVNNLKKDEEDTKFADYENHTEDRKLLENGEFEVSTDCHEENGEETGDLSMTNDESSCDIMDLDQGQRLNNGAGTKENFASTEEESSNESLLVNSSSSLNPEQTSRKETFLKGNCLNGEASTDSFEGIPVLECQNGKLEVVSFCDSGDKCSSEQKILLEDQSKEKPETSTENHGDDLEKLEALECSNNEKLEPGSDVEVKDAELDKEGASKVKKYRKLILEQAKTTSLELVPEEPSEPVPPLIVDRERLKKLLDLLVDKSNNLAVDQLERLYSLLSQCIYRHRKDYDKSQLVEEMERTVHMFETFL
Kind of test: Binding affinity to N-terminal GST tagged human ATAD2B short form expressed in Escherichia coli by ITC analysis. In short, it runs like this:
as §1

Test [3] deals with T1, ATPase family AAA domain-containing protein 2B. Kind of test: Binding affinity to N-terminal GST tagged human ATAD2B (953-1085 residues) expressed in Escherichia coli by ITC analysis. In short, it runs like this:
as §1

Test [4] is described as follows: Binding affinity to N-terminal GST tagged human ATAD2B Y995A mutant expressed in Escherichia coli by ITC analysis. The gist of the method: as §1
Test [5] concerns the target T2, ATPase family AAA domain-containing protein 2 (Homo sapiens, UniProt Q6PL18).
T2 sequence (Q6PL18 whole entry): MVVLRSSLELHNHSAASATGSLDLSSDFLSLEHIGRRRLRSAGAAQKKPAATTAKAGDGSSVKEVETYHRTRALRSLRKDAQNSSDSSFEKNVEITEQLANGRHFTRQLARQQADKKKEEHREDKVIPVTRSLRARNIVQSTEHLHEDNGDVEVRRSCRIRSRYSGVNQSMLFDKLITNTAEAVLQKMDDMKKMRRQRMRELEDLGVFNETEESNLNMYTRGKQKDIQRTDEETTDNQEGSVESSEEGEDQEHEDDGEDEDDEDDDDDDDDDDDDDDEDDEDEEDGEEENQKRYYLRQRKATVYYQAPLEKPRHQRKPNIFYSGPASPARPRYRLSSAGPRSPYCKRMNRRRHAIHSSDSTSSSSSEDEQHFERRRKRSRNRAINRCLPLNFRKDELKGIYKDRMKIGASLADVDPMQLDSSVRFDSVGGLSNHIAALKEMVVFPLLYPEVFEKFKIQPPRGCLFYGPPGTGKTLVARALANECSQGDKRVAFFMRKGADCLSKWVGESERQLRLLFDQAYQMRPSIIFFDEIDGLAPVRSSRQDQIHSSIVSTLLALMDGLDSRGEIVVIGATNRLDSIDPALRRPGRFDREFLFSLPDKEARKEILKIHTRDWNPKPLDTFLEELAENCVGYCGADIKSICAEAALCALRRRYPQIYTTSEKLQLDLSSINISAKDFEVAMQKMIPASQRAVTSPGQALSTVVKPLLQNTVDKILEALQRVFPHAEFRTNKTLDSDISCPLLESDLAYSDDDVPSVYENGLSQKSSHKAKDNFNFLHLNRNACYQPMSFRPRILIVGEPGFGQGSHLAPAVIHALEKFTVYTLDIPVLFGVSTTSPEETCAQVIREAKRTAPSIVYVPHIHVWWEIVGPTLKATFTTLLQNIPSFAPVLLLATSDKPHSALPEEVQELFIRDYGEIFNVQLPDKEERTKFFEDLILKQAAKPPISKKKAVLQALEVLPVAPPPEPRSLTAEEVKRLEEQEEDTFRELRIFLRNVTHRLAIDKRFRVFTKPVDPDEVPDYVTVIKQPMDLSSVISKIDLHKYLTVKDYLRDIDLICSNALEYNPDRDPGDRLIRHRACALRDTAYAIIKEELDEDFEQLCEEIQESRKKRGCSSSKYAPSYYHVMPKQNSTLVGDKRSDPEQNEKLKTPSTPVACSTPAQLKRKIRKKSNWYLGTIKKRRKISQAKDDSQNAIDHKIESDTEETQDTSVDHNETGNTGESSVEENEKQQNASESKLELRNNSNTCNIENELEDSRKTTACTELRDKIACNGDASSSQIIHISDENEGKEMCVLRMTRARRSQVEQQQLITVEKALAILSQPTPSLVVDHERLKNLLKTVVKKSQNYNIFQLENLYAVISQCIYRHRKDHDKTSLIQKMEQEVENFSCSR
Kind of test: Binding affinity to N-terminal GST tagged human ATAD2 (1-20 residues) expressed in Escherichia coli by ITC analysis.

In test [6] the target is T2, ATPase family AAA domain-containing protein 2. Kind of test: Binding affinity to N-terminal GST tagged human ATAD2 (1-25 residues) expressed in Escherichia coli by ITC analysis.
A short description of test [7]: Binding affinity to N-terminal GST tagged human ATAD2B N1038A mutant expressed in Escherichia coli by ITC analysis. In short, it runs like this:
as §1

For the molecule H-SGRGK(Ac)GGKGL-OH, the Kd result in test [1] is “Not Active”; in test [2], “Not Active”; in test [3] (read-out: Kd) it was 48 µM; in test [4], “Not Active”; in test [5], 22 µM.

In the case of `Cc1cncc(-c2ccc(N[C@@H]3CCNC[C@H]3OCC3CCS(=O)(=O)CC3)c3[nH]c(=O)c(C)cc23)c1`, the dissociation constant Kd entry in test [2] is “Not Active”; in test [3] (read-out: Kd), 0.167 µM.

As for `CC(=O)NCCCC[C@H](NC(=O)CNC(=O)CN)C(=O)NCC(=O)N[C@@H](CC(C)C)C(=O)NCC(=O)N[C@@H](CCCCNC(C)=O)C(=O)NCC(=O)NCC(=O)N[C@@H](C)C(=O)O`, in test [3], the Kd entry was “Not Active”.

Consider `CC(=O)NCCCC[C@H](NC(=O)CNC(=O)[C@H](CC(C)C)NC(=O)CNC(=O)[C@H](CCCCN)NC(=O)CNC(=O)CNC(=O)[C@H](CCCCN)NC(=O)CN)C(=O)NCC(=O)NCC(=O)N[C@@H](C)C(=O)N[C@@H](CCCCN)C(=O)N[C@@H](CCCNC(=N)N)C(=O)O`, for which the Kd result in test [1] was “Not Active”; in test [2], “Not Active”; in test [3] (read-out: Kd), 50.5 µM; in test [6] it was 2.5 µM; in test [4] it was “Not Active”.

Take `C[C@H](NC(=O)[C@H](CCCCN)NC(=O)CNC(=O)CNC(=O)[C@@H](NC(=O)[C@H](CO)NC(=O)[C@H](CCCCN)NC(=O)[C@@H](N)CCCNC(=N)N)[C@@H](C)O)C(=O)N1CCC[C@H]1C(=O)N[C@@H](CCCNC(=N)N)C(=O)N[C@@H](CCCCN)C(=O)N[C@@H](CCC(N)=O)C(=O)O`: the Kd result in test [3] is on record as “Not Active”.

For the molecule `C[C@H](N)C(=O)N[C@@H](CCCNC(=N)N)C(=O)N[C@H](C(=O)N[C@@H](CCCCN)C(=O)N[C@@H](CCC(N)=O)C(=O)N[C@H](C(=O)N[C@@H](C)C(=O)N[C@@H](CCCNC(=N)N)C(=O)N[C@@H](CCCCN)C(=O)N[C@@H](CO)C(=O)N[C@H](C(=O)NCC(=O)O)[C@@H](C)O)[C@@H](C)O)[C@@H](C)O`, in test [3], the Kd result was “Not Active”.

Consider H-SGRGKGGK(Ac)GL-OH, for which the Kd in test [3] (read-out: Kd) amounted to 1160 µM.

In the case of `CC(=O)NCCCC[C@H](NC(=O)CNC(=O)CNC(=O)[C@H](CCCCN)NC(=O)CN)C(=O)NCC(=O)N[C@@H](CC(C)C)C(=O)NCC(=O)N[C@@H](CCCCN)C(=O)NCC(=O)NCC(=O)N[C@@H](C)C(=O)N[C@@H](CCCCN)C(=O)N[C@@H](CCCNC(=N)N)C(=O)O`, the Kd entry in test [3] is given as “Not Active”.

On to H-LGK(Ac)GGAK(Ac)RHRK-OH, for which the Kd in test [3] (read-out: Kd) stood at 214 µM.

As to H-SGRGK(Ac)GGK(Ac)GL-OH, the Kd result is “Not Active” in test [1]; “Not Active” in test [2]; 623 µM in test [7] (read-out: Kd); 28.1 µM in test [3] (read-out: Kd); “Not Active” in test [4].

With H-SGRGK(Ac)QGGKARA-OH, the Kd result in test [1] is “Not Active”; in test [2], “Not Active”; in test [3] (read-out: Kd), 42.5 µM; in test [4], “Not Active”.

On to H-LGKGGAK(Ac)RHRK-OH, for which the Kd result in test [3] is listed as “Not Active”.

Turning to `CC(=O)NCCCC[C@H](NC(=O)CN)C(=O)NCC(=O)NCC(=O)N[C@@H](CCCCN)C(=O)NCC(=O)N[C@@H](CC(C)C)C(=O)NCC(=O)N[C@@H](CCCCN)C(=O)NCC(=O)NCC(=O)N[C@@H](C)C(=O)N[C@@H](CCCCN)C(=O)N[C@@H](CCCNC(=N)N)C(=O)O`, the Kd result in test [7] and in test [3] was “Not Active” in each case.
